The values below come from ChEMBL document CHEMBL1135470, “Synthesis and protein kinase inhibitory activity of balanol analogues with modified benzophenone subunits” (J Med Chem, 2002).

Molecules are shown by their SMILES.

Assay [1] deals with cAMP-dependent protein kinase catalytic subunit alpha (Bos taurus, UniProt P00517). Put plainly: Inhibition of cAMP-dependent Protein kinase A (PKA).
Assay [2] has as its target Protein kinase C beta type (Homo sapiens, UniProt P05771). Put plainly: Inhibition of partially purified recombinant human calcium sensitive protein kinase C beta 2. The method, boiled down: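 Enzyme source was partially purified recombinant human PKC isozymes and PKA. IC50 was calculated from four-point curves of 10-fold dilutions, following a previously published procedure.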

The target of assay [3] is T1, Protein kinase C epsilon type (Homo sapiens, UniProt Q02156).
T1 sequence (Q02156 whole entry): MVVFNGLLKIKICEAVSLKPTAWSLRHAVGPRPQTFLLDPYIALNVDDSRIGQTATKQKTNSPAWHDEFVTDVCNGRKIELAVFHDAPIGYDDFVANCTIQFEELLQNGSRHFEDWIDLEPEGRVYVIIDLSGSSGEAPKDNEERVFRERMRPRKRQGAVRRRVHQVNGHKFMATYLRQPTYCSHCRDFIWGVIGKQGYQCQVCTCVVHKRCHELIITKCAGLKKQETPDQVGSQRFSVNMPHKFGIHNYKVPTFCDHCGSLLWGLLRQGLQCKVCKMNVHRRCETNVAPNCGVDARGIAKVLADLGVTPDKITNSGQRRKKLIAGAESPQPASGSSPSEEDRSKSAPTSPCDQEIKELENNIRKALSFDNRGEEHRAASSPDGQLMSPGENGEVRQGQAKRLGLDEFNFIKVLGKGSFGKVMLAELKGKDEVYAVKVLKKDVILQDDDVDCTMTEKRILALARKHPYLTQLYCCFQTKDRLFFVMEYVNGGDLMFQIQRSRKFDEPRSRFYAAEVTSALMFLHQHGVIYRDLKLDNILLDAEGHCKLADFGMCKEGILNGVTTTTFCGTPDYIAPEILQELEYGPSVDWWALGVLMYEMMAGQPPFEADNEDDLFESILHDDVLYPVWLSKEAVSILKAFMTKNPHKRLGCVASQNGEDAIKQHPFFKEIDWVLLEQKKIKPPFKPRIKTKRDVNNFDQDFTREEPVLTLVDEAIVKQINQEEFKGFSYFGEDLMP
Briefly: Inhibition of partially purified recombinant human calcium insensitive protein kinase C epsilon.

The next assay is filed under the species Homo sapiens. Put plainly: Inhibition of phorbol-12-myristate-13-acetate (PMA)induced superoxide burst in human neutrophils. The class given is functional. In short, it runs like this:
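A cellular assay in human neutrophils measured inhibition of the superoxide burst induced by phorbol-12-myristate-13-acetate (PMA). Compounds were tested up to a maximum of 10 μM. IC50 was calculated from four-point curves of 10-fold dilutions, following a previously published procedure.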

Assay [4] concerns the target Protein kinase C alpha type (Homo sapiens, UniProt P17252). Put plainly: Inhibition of partially purified recombinant human calcium sensitive protein kinase C alpha.

Protein kinase C beta type, sequence (P05771 whole entry): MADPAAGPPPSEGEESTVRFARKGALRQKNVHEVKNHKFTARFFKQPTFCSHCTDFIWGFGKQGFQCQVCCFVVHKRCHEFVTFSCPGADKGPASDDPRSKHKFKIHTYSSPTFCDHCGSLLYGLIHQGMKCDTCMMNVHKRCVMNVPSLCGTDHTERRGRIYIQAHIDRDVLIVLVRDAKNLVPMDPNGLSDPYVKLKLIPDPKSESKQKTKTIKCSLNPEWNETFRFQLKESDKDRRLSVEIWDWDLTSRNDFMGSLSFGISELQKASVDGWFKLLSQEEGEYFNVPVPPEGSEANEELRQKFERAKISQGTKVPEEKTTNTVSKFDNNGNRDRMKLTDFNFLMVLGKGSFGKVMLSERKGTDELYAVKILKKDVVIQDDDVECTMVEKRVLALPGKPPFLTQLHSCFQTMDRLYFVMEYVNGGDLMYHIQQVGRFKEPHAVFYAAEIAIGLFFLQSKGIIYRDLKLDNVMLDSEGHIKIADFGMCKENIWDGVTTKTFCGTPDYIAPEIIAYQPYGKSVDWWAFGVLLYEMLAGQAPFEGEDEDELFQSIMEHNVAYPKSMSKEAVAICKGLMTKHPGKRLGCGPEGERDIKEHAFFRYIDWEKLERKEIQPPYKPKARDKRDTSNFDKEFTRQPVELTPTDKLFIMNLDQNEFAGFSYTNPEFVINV

As for `O=C(NC1CNCCC[C@H]1OC(=O)c1cc(O)c(C(=O)c2c(O)cccc2O)c(O)c1)c1ccc(O)cc1` (stereo not given in full), the IC50 in assay [1] was found to be 0.44 µM; in assay [2], 7.6 µM; in assay [3], 2.1 µM; in the assay listed under Homo sapiens it was 9.2 µM; in assay [4], 0.86 µM.

As to `O=C(NC1CCCC1OC(=O)c1ccc(C(=O)c2c(O)cccc2C(=O)O)cc1)c1ccc(O)cc1` (stereo not given), the IC50 is 1.7 µM in assay [1]; 4.5 µM in assay [2]; 30 µM in assay [3]; over 10 µM in the assay listed under Homo sapiens; 34 µM in assay [4].

`O=C(NC1CNCC1OC(=O)c1cc(O)c(C(=O)c2c(O)ccc3ccccc23)c(O)c1)c1ccc(O)cc1` (stereo not given): the IC50 in assay [1] is 0.29 µM; in assay [2], 5.6 µM; in assay [3], 2.2 µM; in the assay filed under Homo sapiens, 1.5 µM; in assay [4] it was 5.6 µM.
